Active and inactive are the calls of the source. The calls are words filed in the database; no cut-off is given here.
Assays:
Beta-lactamase OXA-10 = Beta-lactamase OXA-10 (Pseudomonas aeruginosa, UniProt P14489); experiment: Inhibition of Pseudomonas aeruginosa class D serine beta-lactamase OXA-10 expressed in Escherichia coli BL21(DE3) cells assessed as reduction in breakdown of cephalosporin FC-5 in presence of aqueous sodium bicarbonate after 10 to 300 mins by fluorescence method
[1] = Inhibition of bacterial class B1 metallo beta-lactamase VIM-1 assessed as reduction in breakdown of cephalosporin FC-5 after 10 mins by fluorescence method; set-up: species or system Bacteria
Method in brief: (§1)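 Enzyme levels: L1 50 pM, IMP-1 20 pM, NDM-1 20 pM, VIM-1 100 pM, VIM-2 500 pM. Inhibitor pre-incubated with enzyme 10 min. Four-parameter fit for IC50.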

[2] = Inhibition of Aeromonas hydrophila class B2 metallo beta-lactamse CphA assessed as reduction in meropenem hydrolysis after 10 mins by UV absorbance method
[3] = Inhibition of recombinant bacterial class B1 metallo beta-lactamase IMP-1 expressed in Escherichia coli assessed as reduction in breakdown of cephalosporin FC-5 preincubated for 10 mins followed by cephalosporin FC-5 addition by fluorescence method; set-up: species or system Bacteria
Method in brief: (§2)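 Enzyme levels: L1 50 pM, IMP-1 20 pM, NDM-1 20 pM, VIM-1 100 pM, VIM-2 500 pM. Inhibitor pre-incubated with enzyme 10 min. Initial rates by fluorescence (ex 380/em 460 nm). Four-parameter fit for IC50.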

[4] = Inhibition of recombinant bacterial class B1 metallo beta-lactamase NDM-1 expressed in Escherichia coli assessed as reduction in breakdown of cephalosporin FC-5 preincubated for 10 mins followed by cephalosporin FC-5 addition by fluorescence method; set-up: species or system Bacteria; method in brief: as §2
[5] = Inhibition of Pseudomonas aeruginosa PAO1 class C serine beta-lactamase N-terminal His- tagged AmpC expressed in Escherichia coli BL21(DE3) cells assessed as reduction in breakdown of cephalosporin FC-5 preincubated for 10 to 300 mins followed by cephalosporin FC-5 addition by fluorescence method
[6] = Inhibition of Klebsiella pneumoniae class D serine beta-lactamase N-terminal His-tagged OXA-48 expressed in Escherichia coli BL21(DE3) cells assessed as reduction in breakdown of cephalosporin FC-5 in presence of aqueous sodium bicarbonate after 10 to 300 mins by fluorescence method
[7] = Inhibition of bacterial class B1 metallo beta-lactamase IMP-1 assessed as reduction in breakdown of cephalosporin FC-5 after 10 mins by fluorescence method; set-up: species or system Bacteria; method in brief: as §2
[8] = Inhibition of bacterial class B1 metallo beta-lactamse VIM-2 assessed as reduction in breakdown of cephalosporin FC-5 after 10 mins by fluorescence method; set-up: species or system Bacteria; method in brief: as §2
[9] = Inhibition of Stenotrophomonas maltophilia class B3 metallo beta-lactamse L1 assessed as reduction in breakdown of cephalosporin FC-5 after 10 mins by fluorescence method; method in brief: as §2
[10] = Inhibition of Pseudomonas aeruginosa class C serine beta-lactamase AmpC assessed as reduction in breakdown of cephalosporin FC-5 after 10 mins by fluorescence method
Method in brief: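 AmpC at 500 pM was pre-incubated with inhibitor for 10 min at room temperature in phosphate buffer, pH 7.4, with 0.01% (v/v) Triton X-100, then given 5 μM FC5. Initial hydrolysis rates were read by fluorescence (ex 380 nm, em 460 nm), and IC50 was taken from a four-parameter log(inhibitor) vs response fit.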

[11] = Inhibition of bacterial class D serine beta-lactamase OXA-10 assessed as reduction in breakdown of cephalosporin FC-5 after 10 mins by fluorescence method; set-up: species or system Bacteria
Method in brief: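 Run in SBL buffer (phosphate pH 7.4, 0.01% v/v Triton X-100) at room temperature with 5 μM FC5. Enzyme levels: OXA-10 250 pM, OXA-48 12.5 nM. Enzyme pre-incubated with inhibitor 10 min. Initial rates by fluorescence (ex 380/em 460 nm). IC50 from a four-parameter log(inhibitor) fit.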

[12] = Inhibition of bacterial class D serine beta-lactamase OXA-10 assessed as reduction in breakdown of cephalosporin FC-5 in presence of aqueous sodium bicarbonate after 10 mins by fluorescence method; set-up: species or system Bacteria
Method in brief: (§3)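 SBL buffer (phosphate pH 7.4, 0.01% v/v Triton X-100) supplemented with 100 mM NaHCO3, room temperature, FC5 5 μM. Enzyme levels: OXA-10 250 pM, OXA-48 12.5 nM. Inhibitor pre-incubated with enzyme 10 min. Initial rates by fluorescence at 380/460 nm. IC50 from a four-parameter fit.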

[13] = Inhibition of bacterial class D serine beta-lactamase OXA-48 assessed as reduction in breakdown of cephalosporin FC-5 after 10 mins by fluorescence method; set-up: species or system Bacteria
Method in brief: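 Run in SBL buffer (phosphate pH 7.4, 0.01% v/v Triton X-100) at room temperature with 5 μM FC5. Enzyme pre-incubated with inhibitor 10 min. IC50 from a four-parameter log(inhibitor) fit.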

[14] = Inhibition of bacterial class D serine beta-lactamase OXA-48 assessed as reduction in breakdown of cephalosporin FC-5 in presence of aqueous sodium bicarbonate after 10 mins by fluorescence method; set-up: species or system Bacteria; method in brief: as §3
Bacteria = experiment: Reversible inhibition of bacterial class B1 metallo beta-lactamase NDM-1 assessed as reduction in breakdown of cephalosporin FC-5 after 15 to 180 mins by fluorescence method
Escherichia coli [15] = experiment: Inhibition of metallo beta-lactamase NDM-1 in Escherichia coli S117 assessed as potentiation of cefepime-induced antibacterial activity by measuring cefepime MIC at 10 ug/ml by agar dilution method (Rvb > 64 ug/ml)
Method in brief: (§4)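 Agar dilution MIC of meropenem or cefepime combined with the inhibitor, against NDM-1-producing clinical isolates of E. coli and K. pneumoniae. Interpreted per EUCAST/CLSI guidelines. Reference strain MICs within ±1 log2 dilution of reference values.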

Escherichia coli [16] = experiment: Inhibition of metallo beta-lactamase NDM-1 in Escherichia coli IR57 assessed as potentiation of cefepime-induced antibacterial activity by measuring cefepime MIC at 10 ug/ml by agar dilution method (Rvb > 64 ug/ml); method in brief: as §4
[17] = molecular target: Metallo-beta-lactamase type 2 (Klebsiella pneumoniae) (UniProt C7C422); experiment: Inhibition of metallo beta-lactamase NDM-1 in Klebsiella pneumoniae B68-1 assessed as potentiation of cefepime-induced antibacterial activity by measuring cefepime MIC at 10 ug/ml by agar dilution method (Rvb > 64 ug/ml); method in brief: as §4
Chain of Metallo-beta-lactamase type 2 (Klebsiella pneumoniae) (C7C422 whole entry): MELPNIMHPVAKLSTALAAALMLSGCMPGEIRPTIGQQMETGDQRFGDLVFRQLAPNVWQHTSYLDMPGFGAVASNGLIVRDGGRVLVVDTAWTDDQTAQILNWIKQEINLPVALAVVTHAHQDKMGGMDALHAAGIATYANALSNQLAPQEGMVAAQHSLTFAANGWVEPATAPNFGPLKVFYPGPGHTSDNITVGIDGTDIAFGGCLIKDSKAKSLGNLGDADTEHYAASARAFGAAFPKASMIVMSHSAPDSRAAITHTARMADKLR

[18] = molecular target: Metallo-beta-lactamase type 2 (Klebsiella pneumoniae) (UniProt C7C422); experiment: Inhibition of metallo beta-lactamase NDM-1 in Klebsiella pneumoniae IR43 assessed as potentiation of cefepime-induced antibacterial activity by measuring cefepime MIC at 10 ug/ml by agar dilution method (Rvb > 64 ug/ml); method in brief: as §4
Escherichia coli [19] = experiment: Inhibition of metallo beta-lactamase NDM-1 in Escherichia coli 91N assessed as potentiation of cefepime-induced antibacterial activity by measuring cefepime MIC at 10 ug/ml by agar dilution method (Rvb > 64 ug/ml); method in brief: as §4
Escherichia coli [20] = experiment: Inhibition of metallo beta-lactamase NDM-1 in Escherichia coli S117 assessed as potentiation of meropenem-induced antibacterial activity by measuring meropenem MIC at 10 ug/ml by agar dilution method (Rvb > 64 ug/ml); method in brief: as §4
Escherichia coli [21] = experiment: Inhibition of metallo beta-lactamase NDM-1 in Escherichia coli IR57 assessed as potentiation of meropenem-induced antibacterial activity by measuring meropenem MIC at 10 ug/ml by agar dilution method (Rvb > 64 ug/ml); method in brief: as §4
[22] = molecular target: Metallo-beta-lactamase type 2 (Klebsiella pneumoniae) (UniProt C7C422); experiment: Inhibition of metallo beta-lactamase NDM-1 in Klebsiella pneumoniae B68-1 assessed as potentiation of meropenem-induced antibacterial activity by measuring meropenem MIC at 10 ug/ml by agar dilution method (Rvb > 64 ug/ml); method in brief: as §4
Escherichia coli [23] = experiment: Inhibition of metallo beta-lactamase NDM-1 in Escherichia coli 91N assessed as potentiation of meropenem-induced antibacterial activity by measuring meropenem MIC at 10 ug/ml by agar dilution method (Rvb > 64 ug/ml); method in brief: as §4
[24] = Inhibition of bacterial class B1 metallo beta-lactamase NDM-1 assessed as reduction in breakdown of cephalosporin FC-5 after 10 mins by fluorescence method; set-up: species or system Bacteria; method in brief: as §1

Chain of Beta-lactamase OXA-10 (P14489 whole entry): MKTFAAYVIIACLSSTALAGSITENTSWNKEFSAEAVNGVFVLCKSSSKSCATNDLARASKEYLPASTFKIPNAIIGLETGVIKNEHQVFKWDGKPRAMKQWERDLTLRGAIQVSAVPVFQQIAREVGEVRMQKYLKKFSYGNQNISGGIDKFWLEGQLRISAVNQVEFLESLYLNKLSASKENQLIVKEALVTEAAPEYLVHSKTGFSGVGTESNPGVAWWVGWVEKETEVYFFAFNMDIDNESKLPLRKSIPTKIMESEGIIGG

Row | IC50 [1] [nM] | IC50 [2] [nM] | SMILES | IC50 [7] [nM] | IC50 [8] [nM] | IC50 [9] [nM] | IC50 [10] [nM] | IC50 [11] [nM] | IC50 [12] [nM] | IC50 [14] [nM] | also measured
1 | 85 | > 100000 | NCc1ccc(C(=O)N[C@H]2Cc3cccc(C(=O)O)c3OB2O)cc1 | – | – | – | – | – | – | – | IC50 (Beta-lactamase OXA-10): 5100 nM; IC50 [3]: 1000 nM; IC50 [4]: 29 nM; IC50 [5]: 120 nM; IC50 [6]: 2600 nM
2 | 398000 | 631000 | O=C(O)C[C@@H]1CC[C@H](NC(=O)Cc2cccs2)B(O)O1 [VABORBACTAM] | 126000 | 316000 | 336000 | 5000 | > 400000 | > 400000 | 32000 | IC50 [24]: 631000 nM

Row | SMILES | IC50 [1] [nM] | IC50 [2] [nM] | IC50 [7] [nM] | IC50 [8] [nM] | IC50 [9] [nM] | IC50 [10] [nM] | IC50 [11] [nM] | IC50 [12] [nM] | IC50 [14] [nM] | also measured
3 | NCCN[C@H]1CC[C@H](CC(=O)N[C@H]2Cc3cccc(C(=O)O)c3OB2O)CC1 | – | 2510 | 2510 | 0.5 | > 10000 | 301 | 234 | 645 | 2390 | IC50 [13]: 537 nM; inhibition (Bacteria): Active; MIC (Escherichia coli [15]): 16 µg/mL; MIC (Escherichia coli [16]): 8 µg/mL; MIC [17]: 0.5 µg/mL; MIC [18]: 0.5 µg/mL; MIC (Escherichia coli [19]): 4 µg/mL; MIC (Escherichia coli [20]): 1 µg/mL; MIC (Escherichia coli [21]): 0.5 µg/mL; MIC [22]: 0.5 µg/mL; MIC (Escherichia coli [23]): 0.125 µg/mL

Reference: ChEMBL document CHEMBL4321803 (J Med Chem, 2019)
